Assay results taken from publication PMC5644278 (Alzheimer's & Dementia : Translational Research & Clinical …, 2016).

Key:
Type in all cases: in vivo, human
healthy male subjects [1] = assay: Adaptive tracking; settings: donepezil 10 mg oral; healthy elderly males
How it was run: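 Healthy males got one intranasal spray dose in a double-dummy design with oral capsules: 11 mg for young subjects, 22 or 33 mg for elderly subjects, 6 per dose, with age-matched nasal placebo. NeuroCart tests were run twice before dosing, then at 1, 2, 3, 4, 5, 6, 8 and 10 h after, in a quiet room, one subject per session. Analysis was mixed-model ANOVA: treatment, time and treatment×time fixed, subject random, baseline as covariate.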

healthy male subjects [2] = assay: Treatment emergent adverse events, single dose study; settings: for Nausea, incidence: healthy elderly males; for Diarrhea, incidence / Vomiting, incidence: healthy elderly subjects
healthy male subjects [3] = assay: VAS nausea, single dose; settings: healthy elderly males
healthy male subjects [4] = assay: NeuroCart test battery, overall pharmacodynamic effects; settings: galantamine 16 mg oral; healthy elderly males
How it was run: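 Double-blind study in healthy nonsmoking elderly men (cohorts 3–4, 12 on active drug). A single oral 16 mg dose was given at the same time as the other cohort treatments, with elderly double-placebo controls. Battery: N-back, Stroop, adaptive tracking, Bond–Lader VAS, pharmaco-EEG, eye movements, pupil size, body sway, face encoding/recognition and VVLT. Two baseline runs, then 1–6, 8 and 10 h post-dose. VVLT ran at 1 h 30 min only; face recognition predose and at 1 h 45 min. Analysis by mixed-model ANOVA with fixed factor treatment.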

[5] = Plasma pharmacokinetics after single intranasal dose of Gln-1062; settings: for half-life / AUC(0-inf) / Cmax: male, human, inhaled or intranasal

## COc1cc2c(cc1OC)C(=O)C(CC1CCN(Cc3ccccc3)CC1)C2 (stereo not drawn) [donepezil, reference compound]
Healthy male subjects [1]
  adaptive tracking compared with placebo (in words): improvement
Healthy male subjects [2]; donepezil 10 mg oral
  Nausea, incidence: 16.7%
  Diarrhea, incidence: 33.3%
  Vomiting, incidence: 16.7%

## COc1ccc2c3c1O[C@H]1C[C@@H](O)C=C[C@@]31CCN(C)C2 [galantamine]
Healthy male subjects [3]
  peak of nausea (VAS nausea), time after administration: 2 h
Healthy male subjects [4]
  pharmacodynamic effects compared with placebo: did not induce any measurable pharmacodynamic effects
Healthy male subjects [2]; galantamine 16 mg oral
  Cold sweat or hyperhidrosis, incidence: 33.3%
  Nausea, incidence: 33.3%
  Diarrhea, incidence: 8.3%
  Vomiting, incidence: 41.7%
[5]
  half-life: ~10 h
[5]; 5.5 mg
  AUC(0-inf): 0.268 µg·h/mL
  Cmax: 0.0176 µg/mL
  half-life: 9.85 h
[5]; 11 mg
  AUC(0-inf): 0.367 µg·h/mL
  Cmax: 0.0277 µg/mL
  half-life: 7.94 h
[5]; 22 mg
  AUC(0-inf): 0.799 µg·h/mL
  Cmax: 0.0465 µg/mL
  half-life: 8.71 h
[5]; 33 mg
  AUC(0-inf): 1.19 µg·h/mL
  Cmax: 0.0761 µg/mL
  half-life: 9.24 h
[5]; 44 mg
  AUC(0-inf): 1.53 µg·h/mL
  Cmax: 0.0747 µg/mL
  half-life: 11.1 h
[5]; over the Gln-1062 intranasal dose levels
  Tmax for galantamine after administration of Gln-1062: 2.3 to 4.7 h
